Published values collected from several papers.
Lines come from different studies, so protocols differ.
Cell line: MCF7
Effect on: cell growth or viability

Compound | assay | setting | IC50 [µM]
COc1cc2ncnc(Nc3ccc4c(c3)/C(=C/c3ccccc3)C(=O)N4C)c2cc1OC | MTT | – | 7.84
COc1cc2c3c(n(CCCn4ccnc4)c(=O)c2cc1OC)-c1nc2c(cc1C3=O)OCO2 | – | 72 h | 0.372
Cc1nc(Nc2ccc3c(c2)/C(=C/c2ccccc2Cl)C(=O)N3)c2ccccc2n1 | MTT | – | 6.45
Cc1ccc(-c2cc(-c3ccc(Cl)c(F)c3)c3c(=O)n(C)c(=O)n(C)c3n2)cc1 | MTT | 48 h | 37
CC(C)NCC(COc1cccc2ccccc12)OC(=O)C=Cc1ccc(O)c(O)c1 (centres unmarked) | MTT | – | 5.37
Cc1nc(N(C)c2ccc3c(c2)/C(=C/c2ccccc2Cl)C(=O)N3C)c2ccccc2n1 | MTT | – | 10.8
COc1cc2c3c(n(CCCNC(C)C)c(=O)c2cc1OC)-c1nc2c(cc1C3=O)OCO2 | – | 72 h | 0.318
Cc1nc(Nc2ccc3c(c2)/C(=C/c2ccccc2)C(=O)N3Cc2ccccc2)c2ccccc2n1 | MTT | – | 11.6
COc1ccc(-c2cc(-c3ccccc3Cl)c3c(=O)[nH]c(=O)[nH]c3n2)cc1 | MTT | 48 h | 17.5
C=CC(=O)Nc1cc(Nc2nccc(-c3cn(C)c4ccccc34)n2)c(OC)cc1N(C)CCN(C)C | MTS | 72 h | 8.34
Cc1ccc(-c2cc(-c3c(Cl)cccc3Cl)c3c(=O)n(C)c(=O)n(C)c3n2)cc1 | MTT | 48 h | 6.41
CC1CCC(C(C)C)C(OC(=O)C=Cc2ccc(O)c(O)c2)C1 (centres unmarked) | MTT | – | 28.6
Cc1ccc(-c2cc(-c3ccc(Cl)cc3)c3c(=O)n(C)c(=O)n(C)c3n2)cc1 | MTT | 48 h | 7.49
O=C(C=Cc1ccccc1)Nc1cc(-c2ccnc(N3CCC(O)CC3)c2)ccn1 | MTT | 72 h | 2.51
COc1cc2ncnc(N(C)c3ccc4c(c3)/C(=C/c3cccc(Cl)c3)C(=O)N4C)c2cc1OC | MTT | – | 6.53
CN(Cc1cnc2nc(N)nc(N)c2n1)c1ccc(C(=O)N[C@@H](CCC(=O)O)C(=O)O)cc1 | MTT | – | 19
COc1ccc(-c2cc(-c3ccccc3Cl)c3c(=O)n(C)c(=O)n(C)c3n2)cc1 | MTT | 48 h | 21.5
COc1cc2ncnc(N(C)c3ccc4c(c3)/C(=C/c3ccccc3)C(=O)N4C)c2cc1OC (mixture of isomers) | MTT | – | 9.38
COc1ccc(-c2cc(-c3ccc(OC)cc3)c3c(=O)[nH]c(=O)[nH]c3n2)cc1 | MTT | 48 h | 8.38
COc1cc2c3c(n(CCCN4CCOCC4)c(=O)c2cc1OC)-c1nc2c(cc1C3=O)OCO2 | – | 72 h | 0.936
